Experiments:
Rattus norvegicus [1] = species on record: Rattus norvegicus; test: […]; assay type: ADME, organism-based, Urine; design: dose 10 mg/kg, route oral; details: in vivo, po, 10 mg/kg
In short: (§1)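 Male Sprague-Dawley rats, about 160 g, fasted 24 h and water withheld 1 1/2 h beforehand; food and water withheld during the test. Dosing by gavage with 25 mL/kg 0.9% saline containing 0.5% (carboxymethyl)cellulose, agent dissolved or suspended. Three cages of two rats each per dose, held in metabolism cages. Urine collected over 5 h. Volume given in mL, Na+ in mequiv. Significance versus control at P < 0.05.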

Rattus norvegicus [2] = species on record: Rattus norvegicus; test: […]; assay type: ADME, organism-based, Urine; design: dose 100 mg/kg, route oral; details: in vivo, po, 100 mg/kg; in short: as §1
Rattus norvegicus [3] = species on record: Rattus norvegicus; test: […]; assay type: ADME, organism-based, Urine; design: dose 3 mg/kg, route oral; details: in vivo, po, 3 mg/kg; in short: as §1
Rattus norvegicus [4] = species on record: Rattus norvegicus; test: […]; assay type: ADME, organism-based, Urine; design: dose 0.3 mg/kg, route oral; details: in vivo, po, 0.3 mg/kg
In short: (§2)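 Dose-response test in male Sprague-Dawley rats of about 160 g, fasted 24 h, with water withheld 1½ h before and during the test. Each rat got a single gavage of 25 mL/kg 0.9% saline with 0.5% carboxymethylcellulose carrying the agent (0.3–100 mg/kg range). Rats were housed two per metabolism cage, and urine was collected for 5 h. Mean urine volume (mL) was compared with controls (P < 0.05).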

Rattus norvegicus [5] = species on record: Rattus norvegicus; test: […]; assay type: ADME, organism-based, Urine; design: dose 1 mg/kg, route oral; details: in vivo, po, 1 mg/kg; in short: as §2
Rattus norvegicus [6] = test: Mean excretion of potassium in conscious rats at a dose of 10 mg/kg given orally; assay type: ADME, organism-based; design: dose 10 mg/kg, route oral; details: in vivo, po
In short: (§3)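 Secondary dose-response in male Sprague-Dawley rats (~160 g), fasted and hydrated as in the primary screen. Oral gavage at 0.3-100 mg/kg in 25 mL/kg saline/0.5% CMC, three cages of two rats per dose. Urine collected 5 h; Na, K, Cl, HCO3 measured. Values are mean excretion (mequiv), compared with controls at P < 0.05.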

Rattus norvegicus [7] = test: Mean excretion of potassium in conscious rats at a dose of 100 mg/kg given orally; assay type: ADME, organism-based; design: dose 100 mg/kg, route oral; details: in vivo, po; in short: as §3
Rattus norvegicus [8] = test: Mean excretion of potassium in conscious rats at a dose of 3.0 mg/kg given orally; assay type: ADME, organism-based; design: dose 3 mg/kg, route oral; details: in vivo, po; in short: as §3
Rattus norvegicus [9] = test: Mean excretion of potassium in conscious rats at a dose of 30 mg/kg given orally; assay type: ADME, organism-based; design: dose 30 mg/kg, route oral; details: in vivo, po; in short: as §3
Rattus norvegicus [10] = test: Mean excretion of sodium in conscious rats at a dose of 0.3 mg/kg given orally; assay type: ADME, organism-based; design: dose 0.3 mg/kg, route oral; details: in vivo, po; in short: as §1
Rattus norvegicus [11] = test: Mean excretion of […] in conscious rats at a dose of 1.0 mg/kg given orally; assay type: ADME, organism-based; design: dose 1 mg/kg, route oral; details: in vivo, po; in short: as §1
Rattus norvegicus [12] = test: Mean excretion of sodium in conscious rats at a dose of 10 mg/kg given orally; assay type: ADME, organism-based; design: dose 10 mg/kg, route oral; details: in vivo, po; in short: as §1
Rattus norvegicus [13] = test: Mean excretion of sodium in conscious rats at a dose of 100 mg/kg given orally; assay type: ADME, organism-based; design: dose 100 mg/kg, route oral; details: in vivo, po; in short: as §1
Rattus norvegicus [14] = test: Mean excretion of sodium in conscious rats at a dose of 3.0 mg/kg given orally; assay type: ADME, organism-based; design: dose 3 mg/kg, route oral; details: in vivo, po; in short: as §1
Rattus norvegicus [15] = test: Mean excretion of sodium in conscious rats at a dose of 30 mg/kg given orally; assay type: ADME, organism-based; design: dose 30 mg/kg, route oral; details: in vivo, po; in short: as §1
Rattus norvegicus [16] = test: Mean excretion of chloride in conscious rats at a dose of 1.0 mg/kg given orally; assay type: ADME, organism-based; design: dose 1 mg/kg, route oral; details: in vivo, po; in short: as §3
Rattus norvegicus [17] = test: Mean excretion of chloride in conscious rats at a dose of 10 mg/kg given orally; assay type: ADME, organism-based; design: dose 10 mg/kg, route oral; details: in vivo, po; in short: as §3
Rattus norvegicus [18] = test: Mean excretion of chloride in conscious rats at a dose of 100 mg/kg given orally; assay type: ADME, organism-based; design: dose 100 mg/kg, route oral; details: in vivo, po; in short: as §3
Rattus norvegicus [19] = test: Mean excretion of chloride in conscious rats at a dose of 30 mg/kg given orally; assay type: ADME, organism-based; design: dose 30 mg/kg, route oral; details: in vivo, po; in short: as §3
Rattus norvegicus [20] = test: Mean excretion of chloride in conscious rats at a dose of 3.0 mg/kg given orally; assay type: ADME, organism-based; design: dose 3 mg/kg, route oral; details: in vivo, po; in short: as §3
Rattus norvegicus [21] = test: Mean excretion of Cl- in conscious rats at a dose of 0.3 mg/kg given orally; assay type: ADME, organism-based, Urine; design: dose 0.3 mg/kg, route oral; details: in vivo, po; in short: as §2
Rattus norvegicus [22] = test: Mean excretion of potassium in conscious rats at a dose of 1.0 mg/kg given orally; assay type: ADME, organism-based; design: dose 1 mg/kg, route oral; details: in vivo, po; in short: as §3
Rattus norvegicus [23] = test: Mean excretion of potassium in conscious rats at a dose of 0.3 mg/kg given orally; assay type: ADME, organism-based; design: dose 0.3 mg/kg, route oral; details: in vivo, po; in short: as §3
[24] = Diuretic activity at 40 mg/kg (screening dose-97.3 umol/kg) in […] in a two stage experiment; T/C1.2 = urine vol of treated rats / urine vol of control rats; assay type: functional
In short: (§4)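 40 mg/kg given by gavage in 25 mL/kg 0.9% saline with 0.5% (carboxymethyl)cellulose. Four rats per agent, two per metabolism cage; 20 controls; 5 h urine. T/C = treated/control urine volume. Stage-1 T/C of 1.66 or more leads to stage 2; product T/C1·T/C2 of 3.34 or more counts as active.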

[25] = Diuretic activity at 40 mg/kg (screening dose-97.3 umol/kg) in […] in a one stage experiment; T/C = urine vol of treated rats / urine vol of control rats; assay type: functional; in short: as §4
Rattus norvegicus [26] = species on record: Rattus norvegicus; test: […]; assay type: ADME, organism-based, Urine; design: dose 30 mg/kg, route oral; details: in vivo, po, 30 mg/kg; in short: as §1
[27] = Diuretic activity at 40 mg/kg (screening dose 87.7 umol/kg) in […] in a two stage experiment; T/C1.2 = urine vol of treated rats / urine vol of control rats; assay type: functional; in short: as §4
[28] = Diuretic activity at 40 mg/kg (screening dose-87.7 umol/kg) in […] in a one stage experiment; T/C = urine vol of treated rats / urine vol of control rats; assay type: functional; in short: as §4
[29] = Diuretic activity at 40 mg/kg (screening dose-105.3 umol/kg) in […] in a one stage experiment; T/C = urine vol of treated rats / urine vol of control rats; assay type: functional; in short: as §4
[30] = Diuretic activity at 40 mg/kg (screening dose-84.7 umol/kg) in […] in a two stage experiment; T/C1.2 = urine vol of treated rats / urine vol of control rats; assay type: functional; in short: as §4
[31] = Diuretic activity at 40 mg/kg (screening dose 84.7 umol/kg) in […] in a one stage experiment; T/C = urine vol of treated rats / urine vol of control rats; assay type: functional; in short: as §4
[32] = Diuretic activity at 40 mg/kg (screening dose-61.3 umol/kg) in […] in a one stage experiment; T/C = urine vol of treated rats / urine vol of control rats; assay type: functional; in short: as §4
[33] = Diuretic activity at 40 mg/kg (screening dose-103.9 umol/kg) in […] in a one stage experiment; T/C = urine vol of treated rats / urine vol of control rats; assay type: functional; in short: as §4

SMILES: CN(C)CCc1nnc2n1-c1ccc(Br)cc1C(c1ccccn1)=NC2
- Mean urine volume (Rattus norvegicus [1]): 5.63 mL
- Mean urine volume (Rattus norvegicus [2]): 11.02 mL
- Mean urine volume (Rattus norvegicus [3]): 5.53 mL
- Mean urine volume (Rattus norvegicus [4]): 5.94 mL
- Mean urine volume (Rattus norvegicus [5]): 4.69 mL
- Mean excretion of K+ (Rattus norvegicus [6]): 0.33 m equiv
- Mean excretion of K+ (Rattus norvegicus [7]): 0.41 m equiv
- Mean excretion of K+ (Rattus norvegicus [8]): 0.39 m equiv
- Mean excretion of K+ (Rattus norvegicus [9]): 0.37 m equiv
- Mean excretion of Na+ (Rattus norvegicus [10]): 0.74 m equiv
- Mean excretion of Na+ (Rattus norvegicus [11]): 0.6 m equiv
- Mean excretion of Na+ (Rattus norvegicus [12]): 0.77 m equiv
- Mean excretion of Na+ (Rattus norvegicus [13]): 1.26 m equiv
- Mean excretion of Na+ (Rattus norvegicus [14]): 0.79 m equiv
- Mean excretion of Na+ (Rattus norvegicus [15]): 1.03 m equiv
- Mean excretion of Cl- (Rattus norvegicus [16]): 0.7 m equiv
- Mean excretion of Cl- (Rattus norvegicus [17]): 0.81 m equiv
- Mean excretion of Cl- (Rattus norvegicus [18]): 1.21 m equiv
- Mean excretion of Cl- (Rattus norvegicus [19]): 1.05 m equiv
- Mean excretion of Cl- (Rattus norvegicus [20]): 0.84 m equiv
- Mean excretion of Cl- (Rattus norvegicus [21]): 0.81 m equiv
- Mean excretion of K+ (Rattus norvegicus [22]): 0.32 m equiv
- Mean excretion of K+ (Rattus norvegicus [23]): 0.38 m equiv
- T/C 1.2 [24]: 3.46
- T/C 1 [25]: 1.75
- Mean urine volume (Rattus norvegicus [26]): 8.05 mL

SMILES: CC1N=C(c2ccccc2)c2cc(Cl)ccc2-n2c1nnc2C(CN(C)C)c1ccccc1 (stereo unspecified)
- Mean urine volume (Rattus norvegicus [1]): 7.53 mL
- Mean urine volume (Rattus norvegicus [2]): 10.66 mL
- Mean urine volume (Rattus norvegicus [3]): 4.96 mL
- Mean urine volume (Rattus norvegicus [4]): 3.97 mL
- Mean urine volume (Rattus norvegicus [5]): 4.39 mL
- Mean excretion of K+ (Rattus norvegicus [6]): 0.22 m equiv
- Mean excretion of K+ (Rattus norvegicus [7]): 0.21 m equiv
- Mean excretion of K+ (Rattus norvegicus [8]): 0.24 m equiv
- Mean excretion of K+ (Rattus norvegicus [9]): 0.24 m equiv
- Mean excretion of Na+ (Rattus norvegicus [10]): 0.74 m equiv
- Mean excretion of Na+ (Rattus norvegicus [11]): 0.82 m equiv
- Mean excretion of Na+ (Rattus norvegicus [12]): 1.33 m equiv
- Mean excretion of Na+ (Rattus norvegicus [13]): 2.04 m equiv
- Mean excretion of Na+ (Rattus norvegicus [14]): 0.86 m equiv
- Mean excretion of Na+ (Rattus norvegicus [15]): 1.65 m equiv
- Mean excretion of Cl- (Rattus norvegicus [16]): 0.86 m equiv
- Mean excretion of Cl- (Rattus norvegicus [17]): 1.33 m equiv
- Mean excretion of Cl- (Rattus norvegicus [18]): 1.9 m equiv
- Mean excretion of Cl- (Rattus norvegicus [19]): 1.64 m equiv
- Mean excretion of Cl- (Rattus norvegicus [20]): 0.91 m equiv
- Mean excretion of Cl- (Rattus norvegicus [21]): 0.82 m equiv
- Mean excretion of K+ (Rattus norvegicus [22]): 0.19 m equiv
- Mean excretion of K+ (Rattus norvegicus [23]): 0.24 m equiv
- T/C 1.2 [27]: 7.05
- T/C 1 [28]: 3.05
- Mean urine volume (Rattus norvegicus [26]): 9.56 mL

SMILES: CC(CN(C)C)c1nnc2n1-c1ccc(Cl)cc1C(c1ccccc1)=NC2 (stereo unspecified)
- T/C 1 [29]: 1.25

SMILES: CN(C)CC(c1ccccc1Cl)c1nnc2n1-c1ccc(Cl)cc1C(c1ccccc1)=NC2 (stereo unspecified)
- Mean urine volume (Rattus norvegicus [1]): 5.37 mL
- Mean urine volume (Rattus norvegicus [2]): 9.85 mL
- Mean urine volume (Rattus norvegicus [3]): 4.67 mL
- Mean urine volume (Rattus norvegicus [4]): 5.36 mL
- Mean urine volume (Rattus norvegicus [5]): 4.54 mL
- Mean excretion of K+ (Rattus norvegicus [6]): 0.21 m equiv
- Mean excretion of K+ (Rattus norvegicus [7]): 0.22 m equiv
- Mean excretion of K+ (Rattus norvegicus [8]): 0.22 m equiv
- Mean excretion of K+ (Rattus norvegicus [9]): 0.16 m equiv
- Mean excretion of Na+ (Rattus norvegicus [10]): 1 m equiv
- Mean excretion of Na+ (Rattus norvegicus [11]): 0.93 m equiv
- Mean excretion of Na+ (Rattus norvegicus [12]): 1.03 m equiv
- Mean excretion of Na+ (Rattus norvegicus [13]): 1.76 m equiv
- Mean excretion of Na+ (Rattus norvegicus [14]): 0.81 m equiv
- Mean excretion of Na+ (Rattus norvegicus [15]): 1.22 m equiv
- Mean excretion of Cl- (Rattus norvegicus [16]): 0.93 m equiv
- Mean excretion of Cl- (Rattus norvegicus [17]): 1.13 m equiv
- Mean excretion of Cl- (Rattus norvegicus [18]): 1.69 m equiv
- Mean excretion of Cl- (Rattus norvegicus [19]): 1.21 m equiv
- Mean excretion of Cl- (Rattus norvegicus [20]): 0.84 m equiv
- Mean excretion of Cl- (Rattus norvegicus [21]): 1.08 m equiv
- Mean excretion of K+ (Rattus norvegicus [22]): 0.24 m equiv
- Mean excretion of K+ (Rattus norvegicus [23]): 0.25 m equiv
- T/C 1.2 [30]: 3.77
- T/C 1 [31]: 1.67
- Mean urine volume (Rattus norvegicus [26]): 6.73 mL

SMILES: CN1CCN(CC(c2ccccc2)c2nnc3n2-c2ccc(Cl)cc2C(c2ccccc2)=NC3)CC1.I (stereo unspecified)
- T/C 1 [32]: 1.02

SMILES: Clc1ccc2c(c1)C(c1ccccc1)=NCc1nnc(Cc3ccccc3)n1-2
- T/C 1 [33]: 0.96

— ChEMBL document CHEMBL1124476, “1-(2-aminoethyl)-6-aryl-4H- [1,2,4]triazolo[4,3-a][1,4]benzodiazepines with diuretic and natriuretic activity” (J Med Chem, 1989)
